Columns and labels:
[1] = Dissociation constant, pKa of the compound by parallel capillary electrophoresis method; assay type: physicochemical
Outline: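 pKa determined by a 24-point parallel capillary electrophoresis method, quantitation by UV absorbance at 229 nm.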

Plasma [2] = assay: Unbound plasma concentration in CD-1 mouse at 3 mg/kg, iv and 10 mg/kg, po measured at 4 hrs; assay type: ADME, organism-based; conditions: in vivo
Outline: (§1)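 Male CD-1 mice, 3 per cohort, dosed 3 mg/kg iv and 10 mg/kg po; plasma drawn at 1 and 4 h, brains harvested from oral groups only. Formulations varied by compound: 40% PEG 400/10% EtOH/50% H₂O; 30% captisol in H₂O; iv 50 mM citrate in saline (pH 4); po 1% CMC/0.5% Tween/5 mM citrate in H₂O.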

Brain [3] = assay: Fraction unbound in CD-1 mouse brain at 10 mg/kg, po measured at 1 hr; assay type: ADME, organism-based; parameters: dose 10 mg/kg, route oral; conditions: in vivo
Outline: (§2)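 Male CD-1 mice, 3 per cohort, dosed 10 mg/kg orally; brains harvested at 1 and 4 h.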

Brain [4] = assay: Fraction unbound in CD-1 mouse brain at 10 mg/kg, po measured at 4 hrs; assay type: ADME, organism-based; parameters: dose 10 mg/kg, route oral; conditions: in vivo; outline: as §2
[5] = Oral bioavailability in CD-1 mouse at 10 mg/kg; assay type: ADME, organism-based; conditions: in vivo
[6] = Ratio of unbound drug level in brain to plasma in CD-1 mouse measured at 4 hrs; assay type: ADME; conditions: for Kp uu at 4 h: CD-1, mouse, read-out: K(p,uu,brain)
Outline: (§3)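 Male CD-1 mice given 10 mg/kg po, 3 per cohort; plasma and brain collected at 1 and 4 h. Free brain/plasma ratio from unbound concentrations; coverage ratio = free brain concentration divided by HEK293 Aβ₁₋₄₀ cell IC50.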

Plasma [7] = assay: Unbound plasma concentration in CD-1 mouse at 3 mg/kg, iv and 10 mg/kg, po measured at 1 hr; assay type: ADME, organism-based; conditions: in vivo; outline: as §1
[8] = Ratio of unbound drug level in brain to plasma in CD-1 mouse measured at 1 hr; assay type: ADME; conditions: for Kp uu at 1 h: CD-1, mouse, read-out: K(p,uu,brain); outline: as §3
[9] = Clearance in CD-1 mouse liver microsomes at 1 uM after 20 mins by LC-MS/MS analysis in presence of NADPH; assay type: ADME, Microsome
Outline: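 Compound at 1 μM incubated with mouse liver microsomes for 20 min at 37 °C with NADPH.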

Mus musculus = assay: Hepatic clearance in CD-1 mouse at 3 mg/kg, iv; assay type: ADME, organism-based, Liver; parameters: dose 3 mg/kg, route intravenous; conditions: in vivo; outline: as §1
[10] = Ratio of unbound drug level in brain to plasma in Hartley guinea pig at 60 mg/kg, po measured at 3 hrs; assay type: ADME, organism-based, Cavia porcellus; parameters: dose 60 mg/kg, route oral; conditions: brain and plasma (unbound), read-out: K(p,uu,brain)
Outline: (§4)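 Male Hartley guinea pigs given single oral doses of 30, 60 or 100 mg/kg in 1% CMC/0.5% Tween/5 mM citrate in H₂O, 6–8 animals per cohort. Plasma, brain and CSF sampled at 1–12 h; free brain to free plasma ratio computed.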

[11] = Fraction unbound in Hartley guinea pig brain at 60 mg/kg, po measured at 3 hrs; assay type: ADME, organism-based, Cavia porcellus; parameters: dose 60 mg/kg, route oral; conditions: in vivo
[12] = Unbound plasma concentration in Hartley guinea pig at 60 mg/kg, po measured at 3 hrs; assay type: ADME, organism-based, Cavia porcellus; parameters: dose 60 mg/kg, route oral; conditions: in vivo
Outline: (§5)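 Male Hartley guinea pigs were dosed orally at 30, 60 or 100 mg/kg, with six or eight animals per cohort. The vehicle was either a suspension in 1% CMC/0.5% Tween/5 mM citrate in H₂O or a 40/10/50 PEG/EtOH/H₂O solution, depending on compound. Unbound plasma concentration was sampled at 1–12 h post-dose alongside brain, CSF and CSF Aβ₁₋₄₀.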

[13] = Unbound plasma concentration in Hartley guinea pig at 60 mg/kg, po measured at 5 hrs; assay type: ADME, organism-based, Cavia porcellus; parameters: dose 60 mg/kg, route oral; conditions: in vivo; outline: as §5
[14] = Drug uptake in Hartley guinea pig CSF at 60 mg/kg, po measured at 3 hrs; assay type: ADME, organism-based, Cavia porcellus, Cerebrospinal fluid; parameters: dose 60 mg/kg, route oral; conditions: read-out: Drug uptake
Outline: (§6)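 Male Hartley guinea pigs, oral dosing (CMC/Tween/citrate suspension or PEG/EtOH/H₂O solution), six or eight animals per cohort; CSF drug concentration (nM) measured at each time point.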

[15] = Drug uptake in Hartley guinea pig CSF at 60 mg/kg, po measured at 5 hrs; assay type: ADME, organism-based, Cavia porcellus, Cerebrospinal fluid; parameters: dose 60 mg/kg, route oral; conditions: read-out: Drug uptake; outline: as §6
[16] = Fraction unbound in Hartley guinea pig brain at 60 mg/kg, po measured at 5 hrs; assay type: ADME, organism-based, Cavia porcellus; parameters: dose 60 mg/kg, route oral; conditions: in vivo
[17] = Ratio of unbound drug level in brain to plasma in Hartley guinea pig at 60 mg/kg, po measured at 5 hrs; assay type: ADME, organism-based, Cavia porcellus; parameters: dose 60 mg/kg, route oral; conditions: brain and plasma (unbound), read-out: K(p,uu,brain); outline: as §4

Compound	Cp(f) (Plasma [2])	Drug uptake(free) (Brain [3])	Drug uptake(free) (Brain [4])	bioavailability [5]	Kp uu at 4 h [6]	Cp(f) (Plasma [7])	Kp uu at 1 h [8]	CLhep predicted at 1 µM [9]	CLH (Mus musculus)	further results
C[C@]12CCOC[C@@H]1[C@]1(COC(N)=N1)c1cc(-c3cc(F)cc(Cl)c3)ccc1O2	3.7 nM	7.2 nM	2.5 nM	43%	0.68	9.5 nM	0.76	57 mL/min/kg	48 mL/min/kg	pKa [1]: 6.7
CN1C(=O)[C@]2(N=C1N)c1cc(-c3cccc(C#N)c3)ccc1O[C@H]1CCOC[C@@H]12	–	–	–	–	–	–	–	–	–	Kp uu at 3 h [10]: 0.046; Drug uptake(free) [11]: 12 nM; Cp(f) [12]: 260 nM; Cp(f) [13]: 79 nM; concentration at 3 h [14]: 90 nM; concentration at 5 h [15]: 40 nM; Drug uptake(free) [16]: 6.7 nM; Kp uu at 5 h [17]: 0.085
C[C@]12CCOC[C@@H]1[C@]1(COC(N)=N1)c1cc(-c3cncc(Cl)c3)c(F)cc1O2 (racemic)	–	–	–	–	–	–	–	65 mL/min/kg	–	–
C[C@]12CCOC[C@@H]1[C@]1(COC(N)=N1)c1cc(-c3cccnc3F)c(F)cc1O2 (racemic)	–	–	–	–	–	–	–	84 mL/min/kg	–	–
C[C@]12CCOC[C@@H]1[C@]1(COC(N)=N1)c1cc(-c3cncc(Cl)c3)ccc1O2 (racemic)	120 nM	18 nM	5.8 nM	76%	0.048	220 nM	0.082	60 mL/min/kg	34 mL/min/kg	–
C[C@]12CCOC[C@@H]1[C@]1(COC(N)=N1)c1cc(-c3cccnc3F)ccc1O2 (racemic)	–	–	–	–	–	–	–	61 mL/min/kg	–	–
C[C@H]1OCC[C@H]2Oc3ccc(-c4cccnc4F)cc3[C@]3(N=C(N)N(C)C3=O)[C@H]12 (racemic)	63 nM	7.1 nM	< 0.75 nM	75%	< 0.012	260 nM	0.027	51 mL/min/kg	72 mL/min/kg	–
C[C@H]1OCC[C@H]2Oc3ccc(-c4cccnc4F)cc3[C@@]3(COC(N)=N3)[C@H]12 (racemic)	–	–	–	–	–	–	–	–	–	pKa [1]: 6.4
CN1C(=O)[C@]2(N=C1N)c1cc(-c3cccnc3F)ccc1O[C@H]1CCOC[C@@]12C (racemic)	25 nM	1.9 nM	3.7 nM	15%	0.15	53 nM	0.036	55 mL/min/kg	51 mL/min/kg	–
C[C@@]12COCC[C@H]1Oc1ccc(-c3cccnc3F)cc1[C@@]21COC(N)=N1 (racemic)	–	–	–	–	–	–	–	–	–	pKa [1]: 6.4
CN1C(=O)[C@]2(N=C1N)c1cc(-c3cccc(OC(F)F)c3)c(F)cc1O[C@H]1CCOC[C@@H]12 (racemic)	–	–	–	–	–	–	–	21 mL/min/kg	–	–
CN1C(=O)[C@]2(N=C1N)c1cc(-c3cccnc3F)c(F)cc1O[C@H]1CCOC[C@@H]12 (racemic)	–	–	–	–	–	–	–	40 mL/min/kg	–	–
CN1C(=O)[C@]2(N=C1N)c1cc(-c3cncc(F)c3)ccc1O[C@H]1CCOC[C@@H]12 (racemic)	17 nM	4.4 nM	< 2.3 nM	38%	< 0.14	160 nM	0.028	45 mL/min/kg	140 mL/min/kg	–
CN1C(=O)[C@]2(N=C1N)c1cc(-c3cncc(Cl)c3)ccc1O[C@H]1CCOC[C@@H]12 (racemic)	7.5 nM	1 nM	< 0.8 nM	19%	< 0.11	26 nM	0.038	54 mL/min/kg	110 mL/min/kg	–
CN1C(=O)[C@]2(N=C1N)c1cc(-c3cccc(C#N)c3)ccc1O[C@H]1CCOC[C@@H]12 (racemic)	170 nM	3 nM	4.3 nM	103%	0.025	210 nM	0.014	17 mL/min/kg	35 mL/min/kg	–
CN1C(=O)[C@]2(N=C1N)c1cc(-c3cc(F)cc(Cl)c3)ccc1O[C@H]1CCOC[C@@H]12 (racemic)	17 nM	0.28 nM	0.49 nM	67%	0.029	8.7 nM	0.032	32 mL/min/kg	22 mL/min/kg	–
CN1C(=O)[C@]2(N=C1N)c1cc(-c3cccnc3F)ccc1O[C@H]1CCOC[C@@H]12 (racemic)	75 nM	11 nM	8.4 nM	–	–	320 nM	–	46 mL/min/kg	70 mL/min/kg	K(p,uu,brain) ([6]; mouse, 4 h): 0.11; K(p,uu,brain) ([8]; mouse, 1 h): 0.034

Reference: ChEMBL document CHEMBL3124885, “Discovery of 7-tetrahydropyran-2-yl chromans: β-site amyloid precursor protein cleaving enzyme 1 (BACE1) inhibitors that reduce amyloid β-protein (Aβ) in the central nervous system” (J Med Chem, 2014)
